Residue numbers refer to the chain shown, from its start.
Experiments:
RAD18-MAGE-A4 complex = biological target: T1, RAD18-MAGE-A4 complex (Homo sapiens, UniProt P43358); assay: Co-immunoprecipitation of the RAD18-MAGE-A4 complex in cell lysates; details: 10 μM peptides
T1 sequence (P43358 1-317): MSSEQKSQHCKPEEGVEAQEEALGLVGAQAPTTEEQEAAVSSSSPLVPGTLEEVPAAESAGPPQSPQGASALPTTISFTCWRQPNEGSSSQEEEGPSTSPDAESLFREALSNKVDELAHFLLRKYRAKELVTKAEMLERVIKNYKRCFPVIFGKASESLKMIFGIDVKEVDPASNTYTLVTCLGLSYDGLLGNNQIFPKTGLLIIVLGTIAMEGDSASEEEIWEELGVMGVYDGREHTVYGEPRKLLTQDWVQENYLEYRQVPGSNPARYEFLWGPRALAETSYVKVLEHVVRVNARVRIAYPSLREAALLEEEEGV
Method in brief: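 Read-out is Western blotting of MAGE-A4 co-immunoprecipitated with RAD18 from cell lysates. Peptides were tested at 10 μM, alongside a peptide included as a negative control.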

MAGE-A4 C80A [1] = biological target: T2, MAGE-A4 C80A (Homo sapiens, UniProt P43358, C80A); assay: TR-FRET between AF647-MTP-1 and MAGE-A4 C80A; type: binding; details: TR-FRET vs AF647-MTP-1
T2 sequence (P43358 1-317 C80A): T1 sequence (P43358 1-317) with C80A

MAGE-A4 [2] = biological target: T3, MAGE-A4 (Homo sapiens, UniProt P43358); assay: TR-FRET between AF647-MTP-1 and MAGE-A4; type: binding
T3 sequence (P43358 1-317): T1 sequence (P43358 1-317)
Method in brief: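 Time-dependent TR-FRET measured displacement of AF647-labelled MTP-1 peptide tracer from MAGE-A4 (and from MAGE-A4 C80A) by covalent peptides. IC50 values were calculated from the resulting TR-FRET curves.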

MAGE-A4 C80A [3] = biological target: T2, MAGE-A4 C80A; assay: MALDI-MS covalent modification of MAGE-A4 C80A mutant; type: binding
Method in brief: (§1)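 MAGE-A4 wild type or its C80A mutant was incubated with each peptide, and the intact protein was analysed by MALDI-MS for covalent adducts. L-Ala and D-Ala variants of each peptide, in which the dehydroalanines are replaced, were run in parallel.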

MAGE-A4 [4] = biological target: T3, MAGE-A4; assay: MALDI-MS covalent modification of MAGE-A4; type: binding
Method in brief: as §1

MAGE-A4 [5] = biological target: T3, MAGE-A4; assay: Mass dilution TR-FRET assay for kinetic parameters; type: binding

## MCP1
RAD18-MAGE-A4 complex
  disruption of MAGE-A4 pulldown with RAD18: able to disrupt MAGE-A4 pulldown
MAGE-A4 C80A [1]
  IC50 / activity in the presence of MAGE-A4 C80A: fell in between those of their L- and D-Ala mutants
MAGE-A4 [2]; after 1 hour
  IC50: 9 nM
MAGE-A4 [2]; time-dependent TR-FRET
  change in potency over time: small yet significant increases in potency over time
MAGE-A4 C80A [3]
  covalent modification of MAGE-A4 C80A mutant: did not label
MAGE-A4 [4]
  covalent modification of MAGE-A4: modify MAGE-A4
MAGE-A4 [5]
  Ki: 7.3 ± 1.1 nM
  inactivation efficiency (kinact/KI): 8.17e+06 ± 867000 M⁻¹ s⁻¹
  kinact: 3.4 ± 0.3 min⁻¹
